Test results published in ChEMBL document CHEMBL4145448, “Broad activity of diphenyleneiodonium analogues against Mycobacterium tuberculosis, malaria parasites and bacterial pathogens” (Eur J Med Chem, 2018).

Columns and labels:
[1] = Selectivity index, ratio of CC50 for human HepG2 cells in presence of 1% FBS to MIC for Pseudomonas aeruginosa isolate 912; assay type: toxicity; details: read-out: Selectivity Index
Outline: (§1)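 Selectivity index is CC50 (1% FBS) divided by MIC. […] They then got compound at 300 to 0.14 µM (3-fold steps) for 24 h at 37 °C, 5% CO2. Resazurin (10 µM, 2 h) was read at ex/em 560/590 in duplicate wells. For MIC, CLSI broth microdilution was run in CaMHB with ~10^6 cfu/mL inoculum and 0–128 µM compound.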

Acinetobacter baumannii [2] = assay: Antibacterial activity against Acinetobacter baumannii ATCC 19606 col10 after 18 hrs by broth microdilution method; assay type: functional; details: ATCC 19606 = CIP 70.34 = JCM 6841 col10, 18 h
Outline: (§2)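 Broth microdilution per CLSI in cation-adjusted Mueller-Hinton broth. 100 µL inoculum (~10^6 cfu/mL in CaMHB) mixed with 100 µL CaMHB containing compound, 0 to 128 µM. Incubated 18 h at 37 °C. MIC taken as the lowest concentration with no visible growth. Polymyxin B served as positive control. Isolates were stored at -80 °C in tryptone soy broth with 20% glycerol.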

Pseudomonas aeruginosa [3] = assay: Antibacterial activity against Pseudomonas aeruginosa isolate 18878B klon 1 after 18 hrs by broth microdilution method; assay type: functional; details: isolate 18878B klon 1, 18 h; outline: as §2
Pseudomonas aeruginosa [4] = assay: Antibacterial activity against Pseudomonas aeruginosa isolate 19147nm after 18 hrs by broth microdilution method; assay type: functional; outline: as §2
[5] = Selectivity index, ratio of CC50 for human HepG2 cells in presence of 1% FBS to IC50 for CQ-sensitive GFP-fused Plasmodium falciparum D10; assay type: toxicity; details: read-out: Ratio IC50
[6] = Selectivity index, ratio of CC50 for human HepG2 cells in presence of 1% FBS to MIC for Klebsiella pneumoniae isolate 224-11-C; assay type: toxicity; details: read-out: Selectivity Index
Klebsiella pneumoniae [7] = assay: Antibacterial activity against Klebsiella pneumoniae isolate 248-33-D after 18 hrs by broth microdilution method; assay type: functional; outline: as §2
Staphylococcus aureus [8] = assay: Antibacterial activity against vancomycin-intermediate Staphylococcus aureus ATCC 700698 after 18 hrs by broth microdilution method; assay type: functional; details: ATCC 700698, 18 h; outline: as §2
Staphylococcus aureus [9] = assay: Antibacterial activity against vancomycin-resistant Staphylococcus aureus ATCC 700699 after 18 hrs by broth microdilution method; assay type: functional; details: ATCC 700699, 18 h; outline: as §2
[10] = Selectivity index, ratio of CC50 for human HepG2 cells in presence of 1% FBS to MIC for Klebsiella pneumoniae isolate 248-33-D; assay type: toxicity; details: read-out: Selectivity Index
Enterococcus faecium = assay: Antibacterial activity against vancomycin-resistant Enterococcus faecium ATCC 700221 after 18 hrs by broth microdilution method; assay type: functional; details: ATCC 700221, 18 h; outline: as §2
Pseudomonas aeruginosa [11] = assay: Antibacterial activity against Pseudomonas aeruginosa QLD PSA 1 after 18 hrs by broth microdilution method; assay type: functional; details: QLD PSA 1, 18 h; outline: as §2
[12] = Selectivity index, ratio of CC50 for human HepG2 cells in presence of 1% FBS to MIC for Acinetobacter baumannii ATCC 19606 col10; assay type: toxicity; details: read-out: Selectivity Index
Escherichia coli [13] = assay: Antibacterial activity against Escherichia coli N2381 after 18 hrs by broth microdilution method; assay type: functional; details: N2381, 18 h; outline: as §2
[14] = Selectivity index, ratio of CC50 for human HepG2 cells in presence of 1% FBS to MIC for Escherichia coli N4149; assay type: toxicity; details: read-out: Selectivity Index
[15] = Selectivity index, ratio of CC50 for human HepG2 cells in presence of 1% FBS to MIC for Pseudomonas aeruginosa isolate 18878B klon 1; assay type: toxicity; details: read-out: Selectivity Index; outline: as §1
Escherichia coli [16] = assay: Antibacterial activity against Escherichia coli N4149 after 18 hrs by broth microdilution method; assay type: functional; details: N4149, 18 h; outline: as §2
[17] = Selectivity index, ratio of CC50 for human HepG2 cells in presence of 1% FBS to MIC for Pseudomonas aeruginosa ATCC 27853; assay type: toxicity; details: read-out: Selectivity Index; outline: as §1
Escherichia coli [18] = assay: Antibacterial activity against Escherichia coli N11281 after 18 hrs by broth microdilution method; assay type: functional; details: N11281, 18 h; outline: as §2
Plasmodium falciparum = assay: Growth inhibition of CQ-sensitive GFP-fused Plasmodium falciparum D10 after 90 hrs by ethidium bromide staining based flow cytometry; assay type: functional, organism-based; details: D10, 90 h
Outline: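 Parasites cultured in human O+ erythrocytes in RPMI-HEPES pH 7.4 with hypoxanthine, NaHCO3, gentamicin and 0.5% Albumax II under 1% O2/4% CO2 at 37 °C. Synchronised to rings with heparin plus sorbitol. Set up at 1% parasitaemia and 1% haematocrit with 10x compound added. Cultured 90 h to next-cycle trophozoites. Stained with 10 µg/mL ethidium bromide for 1 h, washed, parasitaemia counted by flow cytometry with GFP gating.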

Klebsiella pneumoniae [19] = assay: Antibacterial activity against Klebsiella pneumoniae isolate 1 after 18 hrs by broth microdilution method; assay type: functional; details: isolate 1, 18 h; outline: as §2
[20] = Selectivity index, ratio of CC50 for human HepG2 cells in presence of 1% FBS to MIC for Pseudomonas aeruginosa isolate 19147nm; assay type: toxicity; details: read-out: Selectivity Index; outline: as §1
[21] = Selectivity index, ratio of CC50 for human HepG2 cells in presence of 1% FBS to MIC for Acinetobacter baumannii ATCC 19606; assay type: toxicity; details: read-out: Selectivity Index
Acinetobacter baumannii [22] = assay: Antibacterial activity against Acinetobacter baumannii ATCC 17978 after 18 hrs by broth microdilution method; assay type: functional; details: ATCC 17978, 18 h; outline: as §2
[23] = Selectivity index, ratio of CC50 for human HepG2 cells in presence of 1% FBS to MIC for Escherichia coli N11281; assay type: toxicity; details: read-out: Selectivity Index
Klebsiella pneumoniae [24] = assay: Antibacterial activity against Klebsiella pneumoniae isolate M320445 after 18 hrs by broth microdilution method; assay type: functional; details: isolate M320445, 18 h; outline: as §2
[25] = tested on: Mycobacterium tuberculosis; assay: Antimycobacterial activity against Mycobacterium tuberculosis H37Rv ATCC 25618 after 7 days by resazurin dye based assay; assay type: functional; details: H37Rv ATCC 25618, 168 h
Outline: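 H37Rv grown at 37 °C in 7H9 with 10% ADC, 0.5% glycerol and 0.02% tyloxapol. Compounds serially diluted in water, 0 to 10 µM, in triplicate. Culture adjusted to OD600 0.001 and incubated 7 days at 37 °C. Resazurin (0.05% w/v) added for 4-24 h and fluorescence read at 590 nm. MIC is the lowest concentration giving complete growth inhibition versus untreated. Rifampicin served as control.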

[26] = Selectivity index, ratio of CC50 for human HepG2 cells in presence of 1% FBS to MIC for Klebsiella pneumoniae isolate 1; assay type: toxicity; details: read-out: Selectivity Index
[27] = Selectivity index, ratio of CC50 for human HepG2 cells in presence of 1% FBS to MIC for vancomycin-intermediate Staphylococcus aureus ATCC 700698; assay type: toxicity; details: read-out: Selectivity Index; outline: as §1
[28] = Cytotoxicity against human HepG2 cells after 24 hrs in presence of 1% FBS by resazurin dye based assay; assay type: cell-based
Outline: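 HepG2 cells seeded at 4000/well in DMEM with 1% FBS and allowed to attach for 24 h at 37 °C, 5% CO2. Compounds added from 300 to 0.14 µM in 3-fold steps and incubated 24 h. 10 µM resazurin added for 2 h, fluorescence read at ex/em 560/590. Percent viability computed relative to untreated and negative controls, duplicate wells.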

Klebsiella pneumoniae [29] = assay: Antibacterial activity against Klebsiella pneumoniae isolate 224-11-C after 18 hrs by broth microdilution method; assay type: functional; outline: as §2

SMILES | selectivity ratio [1] | MIC (Acinetobacter baumannii [2]) [µM] | MIC (Pseudomonas aeruginosa [3]) [µM] | MIC (Pseudomonas aeruginosa [4]) [µM] | selectivity ratio [5] | selectivity ratio [6] | MIC (Klebsiella pneumoniae [7]) [µM] | MIC (Staphylococcus aureus [8]) [µM] | MIC (Staphylococcus aureus [9]) [µM] | selectivity ratio [10] | MIC (Enterococcus faecium) [µM] | MIC (Pseudomonas aeruginosa [11]) [µM] | selectivity ratio [12] | MIC (Escherichia coli [13]) [µM] | selectivity ratio [14] | selectivity ratio [15] | MIC (Escherichia coli [16]) [µM] | selectivity ratio [17] | MIC (Escherichia coli [18]) [µM] | IC50 (Plasmodium falciparum) [nM] | other results
Fc1ccc2c(c1)-c1ccccc1[I+]2 | 5.3 | 2.2 | 2.2 | 1.1 | 125 | 0.33 | 18 | 18 | 9.1 | 0.67 | 4.5 | 18 | 5.3 | 18 | 0.33 | 5.3 | 36 | 0.67 | 18 | 100 | MIC (Klebsiella pneumoniae [19]): 36 µM; selectivity ratio [20]: 11; selectivity ratio [21]: 2.7; MIC (Acinetobacter baumannii [22]): 2.2 µM; selectivity ratio [23]: 0.67; MIC (Klebsiella pneumoniae [24]): 18 µM; MIC [25]: 0.29 µM; selectivity ratio [26]: 0.33; selectivity ratio [27]: 0.67; CC50 at 24 h [28]: 11900 nM; MIC (Klebsiella pneumoniae [29]): 36 µM
N#Cc1ccc2c(c1)-c1ccccc1[I+]2 | 2.5 | 2.2 | 8.8 | 4.4 | 531 | > 0.32 | 71 | 8.8 | 8.8 | 0.32 | 1.1 | 18 | 10 | 71 | > 0.32 | 2.5 | > 71 | 0.32 | 71 | 40 | MIC (Klebsiella pneumoniae [19]): > 71 µM; selectivity ratio [20]: 5.1; selectivity ratio [21]: 0.13; MIC (Acinetobacter baumannii [22]): 4.4 µM; selectivity ratio [23]: 0.32; MIC (Klebsiella pneumoniae [24]): 71 µM; MIC [25]: 0.29 µM; selectivity ratio [26]: > 0.32; selectivity ratio [27]: 2.5; CC50 at 24 h [28]: 22300 nM; MIC (Klebsiella pneumoniae [29]): > 71 µM
COc1ccc2c(c1)-c1ccccc1[I+]2 | 2.3 | 8.7 | 35 | 18 | 213 | > 0.29 | > 70 | 35 | 35 | > 0.29 | 4.4 | 70 | 2.3 | > 70 | > 0.29 | 0.58 | > 70 | > 0.29 | > 70 | 100 | MIC (Klebsiella pneumoniae [19]): > 70 µM; selectivity ratio [20]: 1.2; selectivity ratio [21]: 0.58; MIC (Acinetobacter baumannii [22]): 18 µM; selectivity ratio [23]: > 0.29; MIC (Klebsiella pneumoniae [24]): 70 µM; MIC [25]: 1.1 µM; selectivity ratio [26]: > 0.29; selectivity ratio [27]: 0.58; CC50 at 24 h [28]: 20200 nM; MIC (Klebsiella pneumoniae [29]): > 70 µM
N#Cc1ccc2c(c1)[I+]c1ccccc1-2 | 0.75 | 2.2 | 4.4 | 2.2 | 62 | > 0.05 | > 71 | 8.8 | 8.8 | > 0.05 | 2.2 | 8.8 | 1.5 | 71 | 0.05 | 0.75 | 71 | 0.09 | 71 | 50 | MIC (Klebsiella pneumoniae [19]): > 71 µM; selectivity ratio [20]: 1.5; selectivity ratio [21]: 0.19; MIC (Acinetobacter baumannii [22]): 4.4 µM; selectivity ratio [23]: 0.05; MIC (Klebsiella pneumoniae [24]): 35 µM; MIC [25]: 0.29 µM; selectivity ratio [26]: > 0.05; selectivity ratio [27]: 0.37; CC50 at 24 h [28]: 3300 nM; MIC (Klebsiella pneumoniae [29]): > 71 µM
Cc1ccc2c(c1)[I+]c1ccccc1-2.O=S(=O)([O-])C(F)(F)F | 0.81 | 4.5 | 4.5 | 4.5 | 15.8 | 0.05 | 72 | 9.1 | 9.05 | 0.05 | 4.5 | > 72 | 0.81 | 72 | 0.05 | 0.81 | 72 | 0.05 | 36 | 230 | MIC (Klebsiella pneumoniae [19]): 72 µM; selectivity ratio [20]: 0.81; selectivity ratio [21]: 0.41; MIC (Acinetobacter baumannii [22]): 4.5 µM; selectivity ratio [23]: 0.11; MIC (Klebsiella pneumoniae [24]): 36 µM; MIC [25]: 0.57 µM; selectivity ratio [26]: 0.05; selectivity ratio [27]: 0.41; CC50 at 24 h [28]: 3600 nM; MIC (Klebsiella pneumoniae [29]): 72 µM
Clc1ccc2c(c1)[I+]c1ccccc1-2 | 1 | 1.1 | 0.54 | 0.54 | 15 | 0.06 | 17 | 2.2 | 2.2 | 0.06 | 1.1 | 2.2 | 1 | 8.7 | 0.13 | 2 | 8.7 | 0.13 | 4.3 | 70 | MIC (Klebsiella pneumoniae [19]): 17 µM; selectivity ratio [20]: 2; selectivity ratio [21]: 0.51; MIC (Acinetobacter baumannii [22]): 0.54 µM; selectivity ratio [23]: 0.26; MIC (Klebsiella pneumoniae [24]): 8.7 µM; MIC [25]: 0.28 µM; selectivity ratio [26]: 0.06; selectivity ratio [27]: 0.51; CC50 at 24 h [28]: 1100 nM; MIC (Klebsiella pneumoniae [29]): 17 µM
Clc1ccc2c(c1)-c1ccccc1[I+]2 | 3.7 | 2.2 | 2.2 | 4.3 | 194 | 0.47 | 17 | 4.3 | 4.3 | 0.93 | 8.7 | 8.7 | 7.5 | 17 | 0.93 | 7.5 | 17 | 1.9 | 17 | 80 | MIC (Klebsiella pneumoniae [19]): 35 µM; selectivity ratio [20]: 3.7; selectivity ratio [21]: 3.7; MIC (Acinetobacter baumannii [22]): 2.2 µM; selectivity ratio [23]: 0.93; MIC (Klebsiella pneumoniae [24]): 35 µM; MIC [25]: 0.54 µM; selectivity ratio [26]: 0.47; selectivity ratio [27]: 3.7; CC50 at 24 h [28]: 16100 nM; MIC (Klebsiella pneumoniae [29]): 35 µM
